Assay results as given in ChEMBL document CHEMBL1147108, “Comparison of disk diffusion and agar dilution methods for erythromycin and ciprofloxacin susceptibility testing of Campylobacter jejuni subsp. jejuni” (2007).
≈ marks a conversion by molar mass, not a printed value.

Columns and labels:
Format in all cases: functional
Campylobacter jejuni [1] = experiment: Antibacterial activity against susceptible Campylobacter jejuni isolates by disk diffusion test; conditions: for MIC: Campylobacter jejuni
In short: (§1)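 Isolate suspensions were made in Mueller-Hinton broth to 0.5 McFarland and spread on Mueller-Hinton agar with 5% sheep blood. Disks used were erythromycin 15 μg and ciprofloxacin 5 μg. Plates were held at 37°C for 48 h, and inhibition zone diameters were measured with slipping calipers; 6 mm means no zone.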

Campylobacter jejuni [2] = experiment: Antimicrobial activity against ciprofloxacin-resistant Campylobacter jejuni isolates by disk diffusion test; in short: as §1
Campylobacter jejuni [3] = experiment: Antibacterial activity against susceptible Campylobacter jejuni isolates by agar dilution test
In short: (§2)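 Agar dilution MICs of clinical C. jejuni isolates, run at 37°C following CLSI recommendations; C. jejuni ATCC 33560 served as control strain.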

Campylobacter jejuni [4] = experiment: Antimicrobial activity against ciprofloxacin-resistant Campylobacter jejuni isolate by agar dilution test; in short: as §2
Campylobacter jejuni [5] = experiment: Antibacterial activity against erythromycin-resistant Campylobacter jejuni isolates by agar dilution test; in short: as §2
Campylobacter jejuni [6] = experiment: Antibacterial activity against erythromycin-resistant Campylobacter jejuni isolates by disk diffusion test; in short: as §1

In the case of `O=C(O)c1cn(C2CC2)c2cc(N3CCNCC3)c(F)cc2c1=O` [CIPROFLOXACIN], the “inhibition zone (IZ)” value (Campylobacter jejuni [1]) is reported as 21 mm, the MIC (Campylobacter jejuni [1]) is reported as 0.06 µg/mL (≈ 0.181 µM) and the “inhibition zone (IZ)” value (Campylobacter jejuni [2]) is reported as 6 mm. It also gave an MIC (Campylobacter jejuni [2]; Campylobacter jejuni) of 4 µg/mL (≈ 12.1 µM), an MIC (Campylobacter jejuni [3]) of 0.06 µg/mL (≈ 0.181 µM) and an MIC (Campylobacter jejuni [4]) of 4 µg/mL (≈ 12.1 µM).
`CC[C@H]1OC(=O)[C@H](C)[C@@H](O[C@H]2C[C@@](C)(OC)[C@@H](O)[C@H](C)O2)[C@H](C)[C@@H](O[C@@H]2O[C@H](C)C[C@H](N(C)C)[C@H]2O)[C@](C)(O)C[C@@H](C)C(=O)[C@H](C)[C@@H](O)[C@]1(C)O` [ERYTHROMYCIN] was tested, and the “inhibition zone (IZ)” value (Campylobacter jejuni [1]) was 17.5 mm, the MIC (Campylobacter jejuni [1]) was 0.06 µg/mL (≈ 0.0818 µM) and the MIC (Campylobacter jejuni [3]) was 0.06 µg/mL (≈ 0.0818 µM). For the same compound, the MIC (Campylobacter jejuni [5]) was ≥ 256 µg/mL, the “inhibition zone (IZ)” value (Campylobacter jejuni [6]) was 6 mm and the MIC (Campylobacter jejuni [6]; Campylobacter jejuni) was ≥ 256 µg/mL.
